Structures are written as SMILES. Several values for one entry are separate records, joined by “and”; a condition that tells them apart may be missing. Equal entries are not always repeated. Structures can show the parent of a compound that is named as a salt. Bounds are passed on as bounds.

Test [1] concerns Cavia porcellus. Kind of test: Ex vivo inhibition of ADP induced guinea pig platelet aggregation following 0.08 mmol/kg administration. The test is classed as functional. An outline of the steps:
(§1)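 Fasted male rats (~200 g) or guinea pigs (~300 g), n=5-10, dosed orally (5 mL/kg) in 1% methylcellulose; methylcellulose alone as control. Killed with CO2 after 2 h. Vena cava blood citrated (102 mM rat, 129 mM guinea pig); PRP adjusted to 800000/µL (rat) or 500000/µL (guinea pig). EC25 for first-phase ADP aggregation (max 8 µM) interpolated from two 2-fold-spaced ADP levels. Dose ratio = treated/control mean EC25; Student's t-test. Some groups tested as pooled PRP.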

Test [2] deals with Cavia porcellus. Kind of test: The compound was tested ex vivo at a dose of 0.08 mmol/kg or collagen induced platelet aggregation in guinea pig. The test is classed as functional. The method, boiled down:
(§2)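 Male rats (~200 g) or guinea pigs (~300 g), overnight fasted, n=5-10, received compound orally in 1% methylcellulose (5 mL/kg); vehicle-only controls. After 2 h, CO2 kill and vena cava blood into citrate (102 mM rat, 129 mM guinea pig). PRP set to 800000/µL (rat) or 500000/µL (guinea pig). Collagen EC50 (response of 50 mm; max 50 µg/mL) interpolated from a log plot. Dose ratio = treated/control mean EC50; t-test. Pooled PRP sometimes used.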

The subject of test [3] is Cavia porcellus. Put plainly: The compound was tested ex vivo at a dose of 0.15 mmol/kg for ADP induced platelet aggregation in guinea pig. It counts as functional. An outline of the steps: as §1
Test [4] relates to Cavia porcellus. Kind of test: The compound was tested ex vivo fat a dose of 0.15 mmol/kg for collagen induced platelet aggregation in guinea pig. It counts as functional. An outline of the steps: as §2
Test [5] deals with Rattus norvegicus. Put plainly: The compound was tested ex vivo at a dose of 0.15 mmol/kg for collagen induced platelet aggregation in rat. It counts as functional. The method, boiled down: as §2
For test [6], the system named is Rattus norvegicus. Kind of test: The compound was tested ex vivo at a dose of 0.15 mmol/kg for ADP induced platelet aggregation in rat. The test is classed as functional. An outline of the steps:
as §1

For test [7], the system named is Rattus norvegicus. Put plainly: The compound was tested at a dose of 0.15 mmol/kg ex vivo for collagen induced platelet aggregation in rat. The test is classed as functional. The method, boiled down: as §2
The subject of test [8] is Rattus norvegicus. Kind of test: The compound was tested at a dose of 0.15 mmol/kg ex vivo for ADP induced platelet aggregation in rat. It counts as functional. The method, boiled down: as §1
The species named for test [9] is Homo sapiens. Put plainly: (§3) In vitro inhibitory activity against human platelet aggregation in the presence of collagen. The test is classed as functional. An outline of the steps:
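Aggregation measured photometrically in human citrated PRP (350000 platelets/µL, stirred at 1100 rpm). Compound or saline preincubated 3 min at 37 °C. Collagen at a just-maximal level chosen for each sample (typically 0.7-1.4 µg/mL). Maximum increase in light transmission measured. IC50 = concentration giving 50% inhibition.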

Test [10] concerns Cavia porcellus. Kind of test: The compound was tested ex vivo at a dose of 0.15 mmol/kg for collagen induced platelet aggregation in guinea pig.
The test system of test [11] is Cavia porcellus. Kind of test: The compound was tested ex vivo at a dose of 0.08 mmol/kg for ADP induced platelet aggregation in guinea pig. It counts as functional. An outline of the steps:
as §1

Test [12] concerns Cavia porcellus. Kind of test: The compound was tested ex vivo at a dose of 0.15 mmol/kg for collagen induced platelet aggregation in guinea pig. It counts as functional. The method, boiled down:
as §2

For test [13], the species on record is Homo sapiens. The test is described as §3. The test is classed as functional, organism-based.
Test [14] has as its system Cavia porcellus. Kind of test: The compound was tested ex vivo at a dose of 0.3 mmol/kg for collagen induced platelet aggregation in guinea pig. The test is classed as functional. An outline of the steps:
as §2

Test [15] has as its system Cavia porcellus. Kind of test: The compound was tested ex vivo at a dose of 0.08 mmol/kg for collagen induced platelet aggregation in guinea pig. It counts as functional. The method, boiled down:
as §2

Test [16] has as its system Rattus norvegicus. Kind of test: The compound was tested at a dose of 0.3 mmol/kg ex vivo for collagen induced platelet aggregation in rat. The test is classed as functional. The method, boiled down: as §2
The test system of test [17] is Cavia porcellus. Kind of test: The compound was tested ex vivo at a dose of 0.3 mmol/kg for ADP induced platelet aggregation in guinea pig. It counts as functional. The method, boiled down:
as §1

The subject of test [18] is Rattus norvegicus. Put plainly: The compound was tested ex vivo at a dose of 0.3 mmol/kg for ADP induced platelet aggregation in rat. It counts as functional. An outline of the steps: as §1
Test [19] has as its system Rattus norvegicus. Put plainly: The compound was tested ex vivo at a dose of 0.15 mmol/kg for ADP induced platelet aggregation in rat.
For test [20], the system named is Cavia porcellus. Kind of test: The compound was tested ex vivo at a dose of 0.15 mmol/kg for ADP induced platelet aggregation in guinea pig.
For test [21], the species on record is Rattus norvegicus. Put plainly: The compound was tested ex vivo for ADP induced platelet aggregation in rat. It counts as functional. The method, boiled down: as §1
Test [22] is filed under the species Rattus norvegicus. Put plainly: The compound was tested ex vivo for collagen induced platelet aggregation in rat. It counts as functional. The method, boiled down: as §2
The species named for test [23] is Homo sapiens. Kind of test: In vitro inhibitory activity against human platelet aggregation in the presence of Adenosine diphosphate. The test is classed as functional. An outline of the steps:
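Human citrated PRP, platelet count adjusted to 350000/µL with autologous platelet-poor plasma. 90 µL PRP preincubated 3 min at 37 °C with compound or saline (DMF vehicle where needed), stirred at 1100 rpm. ADP chosen per preparation to give a clear first-phase response (typically 1 µM). Photometric read-out: maximum rise in light transmission within 1 min. IC50 determined.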

The species entered for test [24] is Cavia porcellus. Kind of test: The compound was tested ex vivo for ADP induced platelet aggregation in guinea pig. It counts as functional. An outline of the steps:
as §1

The subject of test [25] is Cavia porcellus. Kind of test: The compound was tested ex vivo at a dose of 0.04 mmol/kg for ADP induced platelet aggregation in guinea pig.
The test system of test [26] is Rattus norvegicus. Put plainly: The compound was tested ex vivo at a dose of 0.15 mmol/kg for collagen induced platelet aggregation in rat.
In test [27] the test system is Cavia porcellus. Put plainly: The compound was tested ex vivo at a dose of 0.02 mmol/kg for collagen induced platelet aggregation in guinea pig. It counts as functional. An outline of the steps: as §2
Test [28] has as its system Cavia porcellus. Put plainly: The compound was tested ex vivo at a dose of 0.04 mmol/kg for ADP induced platelet aggregation in guinea pig. The test is classed as functional. The method, boiled down: as §1
In test [29] the test system is Rattus norvegicus. Put plainly: The compound was tested ex vivo at a dose of 0.08 mmol/kg for ADP induced platelet aggregation in rat. It counts as functional. The method, boiled down: as §1
Test [30] relates to Rattus norvegicus. Kind of test: The compound was tested ex vivo at a dose of 0.08 mmol/kg for collagen induced platelet aggregation in rat. It counts as functional. An outline of the steps: as §2
In test [31] the test system is Rattus norvegicus. Put plainly: The compound was tested ex vivo at a dose of 0.04 mmol/kg for collagen induced platelet aggregation in rat. It counts as functional. An outline of the steps: as §2
Test [32] relates to Rattus norvegicus. Kind of test: The compound was tested ex vivo at a dose of 0.04 mmol/kg for ADP induced platelet aggregation in rat. The test is classed as functional. The method, boiled down:
as §1

The subject of test [33] is Homo sapiens. Kind of test: The compound was tested ex vivo at a dose of 0.1 mmol/kg for ADP induced platelet aggregation in rat.

Consider `O=c1c2ccccc2sn1CCCCCN1CC2CCC(CC2)C1`, for which the results for the Activity in the test on Cavia porcellus [1] and in the test with Cavia porcellus [2] were 1.2 and 2.8, respectively.

For the molecule `O=c1c2ccccc2sn1CCN1CC2CCC(CC2)C1`, the Activity with Cavia porcellus [3] came out at 1.1; with Cavia porcellus [4], 1.7; in the test on Rattus norvegicus [5], 2.2; in the test on Rattus norvegicus [6] it was 1.6.

For orientation: IC50 means the concentration that gives 50% inhibition. With `O=c1c2ccccc2sn1CCN1CCCC1`, the Activity in the test with Cavia porcellus [3] stood at 1.9; with Rattus norvegicus [7] it was 2.3; in the test with Rattus norvegicus [8], 0.9; with Cavia porcellus [10], 13.9. Also, the IC50 in the test filed under Homo sapiens [9] came to 30 µM.

Regarding `COc1cc2sn(CCN3CC4CCC(CC4)C3)c(=O)c2cc1OC`, the Activity is recorded as 1.1 in the test with Cavia porcellus [11]; 1.6 in the test on Cavia porcellus [12]; 1.9 in the test with Cavia porcellus [14]; 1.3 in the test on Cavia porcellus [3]; 1.7 in the test on Cavia porcellus [15]; over 5.8 with Rattus norvegicus [16]. Also, the Activity stood at 2.9 with Rattus norvegicus [5], 1.4 with Rattus norvegicus [6], 1 in the test with Cavia porcellus [17] and 1.9 with Rattus norvegicus [18]. Also, the IC50 in the test listed under Homo sapiens [13] is 110 µM.

Consider `CCN(CC)CCn1sc2cc(OC)c(OC)cc2c1=O`, for which, in the test with Cavia porcellus [12], the “collagen EC50 dose ratio (treated/control)” value is over 47. Further, the Activity in the test with Rattus norvegicus [19] is 2.2; in the test on Rattus norvegicus [5] it was 1.5; in the test with Cavia porcellus [20], 1.1.

For `CC(=O)Oc1ccccc1C(=O)O` [ASPIRIN], the figures for the IC50 in the test listed under Homo sapiens [13] and in the test listed under Homo sapiens [23] were 68 µM and over 1000 µM, respectively. Further, the Activity in the test listed under Rattus norvegicus [21] was 1.1 and 1; in the test listed under Rattus norvegicus [22], 1.5 and 1.8; in the test filed under Cavia porcellus [24], 1.

As to `O=C1C(CC[S+]([O-])c2ccccc2)C(=O)N(c2ccccc2)N1c1ccccc1` (configuration not stated) [SULFINPYRAZONE], the Activity in the test with Cavia porcellus [11] is given as 1.6; with Cavia porcellus [12], 3.2; with Cavia porcellus [25] it was 1.1; with Cavia porcellus [3], 1.1; in the test on Cavia porcellus [15], 6.2; in the test on Rattus norvegicus [26], 1.2. For the same molecule, the Activity in the test on Cavia porcellus [27] is on record as 2.9; with Cavia porcellus [28] it was 1.1; in the test with Rattus norvegicus [29], 1.2; in the test with Rattus norvegicus [30] it was 1.8; with Rattus norvegicus [31], 1.3; in the test on Rattus norvegicus [32] it was 1. The same molecule yielded an Activity in the test on Rattus norvegicus [5] of 1.1. Further, the IC50 in the test listed under Homo sapiens [9] stood at 870 µM.

As to `Clc1ccccc1CN1CCc2sccc2C1` [TICLOPIDINE HYDROCHLORIDE], the values for the IC50 in the test filed under Homo sapiens [13] and in the test with Homo sapiens [33] were 1060 µM and 2000 µM, respectively.

Values taken from ChEMBL document CHEMBL1122845, “Inhibitors of blood platelet aggregation. Effects of some 1,2-benzisothiazol-3-ones on platelet responsiveness to adenosine diphosphate and collagen” (J Med Chem, 1985).
